In article PMC4201344 (ACS Chemical Biology, 2014):
Where a chain is given by its changes, count along the chain named.

How the values were obtained:
Type in all cases: cell-based, C. elegans
GluClβ T10′S = biological target: T1, GluClβ T10′S (Caenorhabditis elegans, UniProt Q17328, T287S); experiment: two-electrode voltage clamp, Xenopus laevis oocytes; conditions: glutamate
T1 sequence (Q17328 23-434 T287S): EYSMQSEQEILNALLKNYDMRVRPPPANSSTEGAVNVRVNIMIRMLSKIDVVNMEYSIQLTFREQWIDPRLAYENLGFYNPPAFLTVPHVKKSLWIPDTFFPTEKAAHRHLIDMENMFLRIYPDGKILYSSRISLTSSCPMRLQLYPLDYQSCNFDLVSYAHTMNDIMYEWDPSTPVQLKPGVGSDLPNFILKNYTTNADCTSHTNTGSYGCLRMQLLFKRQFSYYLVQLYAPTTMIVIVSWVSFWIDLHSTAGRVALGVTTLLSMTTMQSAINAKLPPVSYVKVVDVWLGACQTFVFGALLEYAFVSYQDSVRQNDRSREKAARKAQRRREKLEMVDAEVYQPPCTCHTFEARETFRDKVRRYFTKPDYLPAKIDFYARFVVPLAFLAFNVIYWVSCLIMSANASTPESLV

GluClβ T6′S, R59A = GluClβ T6′S, R59A (Caenorhabditis elegans, UniProt Q17328, R85A/T283S); experiment: two-electrode voltage clamp, Xenopus laevis oocytes; conditions: glutamate
Chain of GluClβ T6′S, R59A (Q17328 23-434 R85A/T283S): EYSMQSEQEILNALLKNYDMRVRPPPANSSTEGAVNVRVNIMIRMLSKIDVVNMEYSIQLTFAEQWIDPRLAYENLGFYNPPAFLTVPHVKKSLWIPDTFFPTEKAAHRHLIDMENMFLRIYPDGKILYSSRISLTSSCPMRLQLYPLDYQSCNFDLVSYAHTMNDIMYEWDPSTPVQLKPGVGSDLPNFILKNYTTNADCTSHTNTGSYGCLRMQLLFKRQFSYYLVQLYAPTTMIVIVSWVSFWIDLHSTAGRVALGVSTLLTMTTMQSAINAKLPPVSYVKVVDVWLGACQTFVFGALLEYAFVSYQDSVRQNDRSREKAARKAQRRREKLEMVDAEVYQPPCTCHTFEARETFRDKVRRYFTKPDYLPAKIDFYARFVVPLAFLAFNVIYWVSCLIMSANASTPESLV
Method in brief: (§1)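 C. elegans GluClβ (mammalian codon-optimised) in pGEMhe, mutated by QuikChange; T7 mRNA. […] Voltage clamp at −60 mV in Ca-free ND96, pH 7.5. […] Peak currents taken from baseline, normalised, averaged per concentration, and fit to Hill equation (EC50, nH).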

GluClβ T6′S, T203A/Y206F = biological target: T2, GluClβ T6′S, T203A/Y206F (Caenorhabditis elegans, UniProt Q17328, T229A/T283S/Y232F); experiment: two-electrode voltage clamp, Xenopus laevis oocytes
T2 sequence (Q17328 23-434 T229A/Y232F/T283S): T1 sequence (Q17328 23-434 T287S) with T207A, Y210F, T261S, S265T

GluClβ A20′S = GluClβ A20′S (Caenorhabditis elegans, UniProt Q17328, A297S); experiment: two-electrode voltage clamp, Xenopus laevis oocytes; conditions: glutamate
Chain of GluClβ A20′S (Q17328 23-434 A297S): as the sequence (Q17328 23-434 R85A/T283S) above, with A63R, S261T, A275S counted along it
Method in brief: as §1

GluClβ A17′T = biological target: T3, GluClβ A17′T (Caenorhabditis elegans, UniProt Q17328, A294T); experiment: two-electrode voltage clamp, Xenopus laevis oocytes; conditions: glutamate
T3 sequence (Q17328 23-434 A294T): T1 sequence (Q17328 23-434 T287S) with S265T, A272T

GluClβ T6′S, R40A = GluClβ T6′S, R40A (Caenorhabditis elegans, UniProt Q17328, R66A/T283S); experiment: as above; conditions: glutamate
Chain of GluClβ T6′S, R40A (Q17328 23-434 R66A/T283S): as the sequence (Q17328 23-434 R85A/T283S) above, with R44A, A63R counted along it

[1] = tested on: GluClβ with α signal sequence, T6’S, Y206 F2-Phe (3,5-F2–Phe); experiment: two-electrode voltage clamp, Xenopus laevis oocytes, nonsense suppression; conditions: glutamate; no plateau at 100 mM
Method in brief: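 Site-specific TAG codon, read by 74mer THG73 tRNA ligated to dCA-acylated amino acid; NVOC removed by 5 min xenon-lamp irradiation just before injection. Oocytes coinjected with 37.5 ng mRNA plus ~1 μg/μL tRNA at 48 and 24 h pre-recording; unacylated 76mer tRNA served as read-through control.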

GluClβ T6′S, Y206A = GluClβ T6′S, Y206A (Caenorhabditis elegans, UniProt Q17328, T283S/Y232A); experiment: two-electrode voltage clamp, Xenopus laevis oocytes; conditions: glutamate
Chain of GluClβ T6′S, Y206A (Q17328 23-434 Y232A/T283S): as the sequence (Q17328 23-434 R85A/T283S) above, with A63R, Y210A counted along it
Method in brief: as §1

GluClβ A17′S = biological target: T4, GluClβ A17′S (Caenorhabditis elegans, UniProt Q17328, A294S); experiment: two-electrode voltage clamp, Xenopus laevis oocytes; conditions: glutamate
T4 sequence (Q17328 23-434 A294S): T1 sequence (Q17328 23-434 T287S) with S265T, A272S

GluClβ T6′S = GluClβ T6′S (Caenorhabditis elegans, UniProt Q17328, T283S); experiment: as above; conditions: glutamate
Chain of GluClβ T6′S (Q17328 23-434 T283S): as the sequence (Q17328 23-434 R85A/T283S) above, with A63R counted along it

[2] = biological target: GluClβ with α signal peptide, T6′S (Caenorhabditis elegans, UniProt Q17328, T283S); experiment: two-electrode voltage clamp, Xenopus laevis oocytes; conditions: glutamate
Chain of GluClβ with α signal peptide, T6′S (Q17328 23-434 T283S): as the sequence (Q17328 23-434 R85A/T283S) above, with A63R counted along it
Method in brief: as §1

[3] = biological target: GluClβ with α signal peptide (no T6′S) (Caenorhabditis elegans, UniProt Q17328); experiment: two-electrode voltage clamp, Xenopus laevis oocytes; conditions: α signal peptide chimera vs wild type
Chain of GluClβ with α signal peptide (no T6′S) (Q17328 23-434): as the sequence (Q17328 23-434 R85A/T283S) above, with A63R, S261T counted along it

For N[C@@H](CCC(=O)O)C(=O)O [glutamate], the EC50 (GluClβ T10′S) was 11 ± 1 µM, the Hill (GluClβ T10′S) was 2.5 ± 0.1 and the Imax (GluClβ T10′S) was 0.3–4 μA. For the same compound, the EC50 (GluClβ T6′S, R59A) was “no response”, the EC50 (GluClβ T6′S, T203A/Y206F; glutamate) was 210 ± 10 µM and the Hill (GluClβ T6′S, T203A/Y206F; glutamate) was 2.2 ± 0.1. For the same compound, the Ω (GluClβ T6′S, T203A/Y206F; mutant cycle analysis T203A, Y206F) was 1/37, the ΔΔG (GluClβ T6′S, T203A/Y206F; mutant cycle analysis, coupling T203A/Y206F) was 2.1 kcal/mol and the EC50 (GluClβ A20′S) was “no response”. The EC50 (GluClβ A17′T) was 58 ± 1 µM, the Hill (GluClβ A17′T) was 2.8 ± 0.1 and the Imax (GluClβ A17′T) was 0.3–13 μA. For the same compound, the EC50 (GluClβ T6′S, R40A) was 1100 ± 100 µM, the Hill (GluClβ T6′S, R40A) was 2.1 ± 0.1 and the EC50 [1] was > 100000 µM. The EC50 (GluClβ T6′S, Y206A) was “no response”, the EC50 (GluClβ A17′S) was 230 ± 10 µM and the Hill (GluClβ A17′S) was 2.5 ± 0.1. For the same compound, the Imax (GluClβ A17′S) was 0.6–12 μA, the Hill (GluClβ T6′S) was 2.4 ± 0.3 and the Hill [2] was 2.7 ± 0.2. The “increase in EC50” value [3] was < 3 fold.
